This passage reports EC50 and IC50 results from ChEMBL document CHEMBL1137803, “A novel anti-HIV macrocyclic peptide from Palicourea condensata” (J Nat Prod, 2001).

Where a SMILES comes first, the peptide text is derived from it. Bridges are numbered along the chain shown (N, C = ends).

For test [1], the system named is Human immunodeficiency virus 1. Description: Antiviral activity against HIV1 RF infected in human CEM-SS cells assessed as inhibition of virus induced cytopathic effect by XTT assay. It is filed as functional, organism-based. The note with it: Human immunodeficiency virus 1, RF. A digest of the protocol: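 HIV-1RF infection of CEM-SS, a human T-lymphoblastoid cell line, in vitro; inhibition of virus-induced cytopathic effects read out and reported as EC50 in µM.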
(Protection from cytopathic effect is a common read-out in antiviral testing.)

The subject of test [2] is CEM-SS. Description: Cytotoxicity against human CEM-SS cells by XTT assay. It is filed as cell-based. (In general: Tetrazolium assays rely on reduction of a dye to a coloured formazan, in cell work by metabolically active cells.)

In general, EC50 refers to the concentration that produces a half-maximal response. In general, IC50 refers to the point on the concentration scale where inhibition reaches its midpoint. The low end stands for greater potency, the high end for weaker potency.

In the case of `CC[C@H](C)[C@@H]1NC(=O)[C@H](C(C)C)NC(=O)[C@H](CCCNC(=N)N)NC(=O)[C@@H]2CSSC[C@@H]3NC(=O)[C@H]([C@@H](C)O)NC(=O)[C@@H]4CSSC[C@H](NC(=O)[C@H](Cc5ccccc5)NC(=O)[C@H]([C@@H](C)O)NC(=O)[C@@H]5CCCN5C(=O)[C@H](CC(=O)O)NC(=O)CNC(=O)[C@H](CC(N)=O)NC(=O)[C@H](CCCNC(=N)N)NC(=O)[C@H](CCCCN)NC(=O)[C@H](CSSC[C@H](NC(=O)[C@H](C(C)C)NC(=O)[C@@H]5CCCN5C1=O)C(=O)N[C@@H]([C@@H](C)O)C(=O)N[C@@H](Cc1ccc(O)cc1)C(=O)N[C@@H](CO)C(=O)N[C@@H](C)C(=O)N[C@@H](C)C(=O)N[C@@H](CC(C)C)C(=O)NCC(=O)N4)NC(=O)[C@H](CC(C)C)NC(=O)CNC(=O)[C@H](CC(=O)O)NC(=O)[C@H](CO)NC(=O)[C@H](CCCNC(=N)N)NC(=O)[C@H](CC(=O)O)NC(=O)[C@H](CC(=O)O)NC3=O)C(=O)NCC(=O)N[C@@H](CCC(=O)O)C(=O)N[C@@H]([C@@H](C)O)C(=O)N2` [PALICOUREIN] (cyclo(AALGCTCDDRSDGLCKRNGDPTFCGETCRVIPVCTYS); disulfide 5-24, 7-28, 15-34), the half-maximal effective concentration (EC50) in test [1] came out at 0.1 µM. The compound further displayed a 50% inhibitory concentration (IC50) in test [2] of 1.5 µM.
